Rows were chosen to be rich in hits. Some 3% of all compounds tested hit in one or more screens of this group.
T cruzi inh: inhibitors of intracellular T. cruzi growth, primary screen, luminescence, NIH3T3 host cells; T. cruzi beta-gal in NIH3T3, 90 h; inhibition, % (no concentration beside the values); hit rate 1.4% among 300,000;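 active = mean inhibition across valid replicates above about 55%, limit read from the data; inconclusive = mean below that limit but half or more replicates reach it; inactive = mean below it, under half of replicates reach it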;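 also: signal also drops with host cell toxicity which is not excluded here; higher percent means less beta-gal luminescence so fewer parasites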
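assay system = mouse NIH/3T3 fibroblasts infected with β-gal-expressing T. cruzi Tulahuen C4 | input = 5,000 NIH/3T3 host cells per well | buffer or medium = DMEM plus 2% FBS | timing = 3 h host attachment, then at least 90 h co-culture | measured by = GalScreen luminescence, 60 min | evaluation = luminescence reflecting intracellular parasite burden, expressed as percent inhibition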
PvdQ acylase: P. aeruginosa PvdQ acylase inhibitors, primary screen, biochemical, fluorescence, plate reader and imaging, single point; hit rate 0.063% among 340,000; inhibition, % at 10 µM; AID 488965, 2010; purified PvdQ acylase; PvdQ acylase [Pseudomonas aeruginosa LESB58]; in the data active = inhibition above about 30%, passing the limit was not always enough; inconclusive = no clear call, values can overlap the other calls
CaV13 FRET inh: Primary screen for inhibitors of IQ motif and Ca2+-dependent inactivation inhibitor domain binding in CACNA1D, Förster resonance energy transfer in living cells, …; AID 743397; inhibition, % at 12.3 µM; HEK cells, CFP/YFP FRET ICDI-IQ, plate reader, 10 min; percent FRET-ratio fall versus neutral wells; hit rate 0.098% among 340,000;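 active = mean replicate inhibition of at least 30% and at least 1% of replicates passing that level; inconclusive = only one of the two criteria is met; inactive = neither criterion is met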
Glyco luc inh: increase of ERlucT glycosylation luciferase signal, primary screen, N-linked glycosylation inhibitor project, D54 ERlucT cells, luminescence, set 2; reporter increase, % at 12.5 µM; AID 588692, 2011; D54 ERlucT glycosylation luciferase reporter, 24 h; percent of 100 nM tunicamycin response; hit rate 0.23% among 360,000;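 active = mean luciferase reporter signal, scaled so untreated is 0 and the glycosylation-blocking control 100, at or above a set limit in every replicate; inconclusive = mean reaches the limit but not every replicate does; inactive = mean below the limit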;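 also: luciferase carries N-glycosylation sites so blocking glycosylation raises the light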
HSF1 activator: HSF-1 activators, primary screen, NIH3T3-HGL cells, MG132 stress, luminescence, single point | NIH3T3-HGL HSF-1 luciferase reporter, 8 h; 100% = twice DMSO control signal | AID 504408, 2011 | activation, % at 9 µM | hit rate 1.7% among 300,000;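 active = mean replicate activation of at least 50% with a set share of replicates each reaching 50%; inconclusive = only one of those two conditions met; inactive = mean below 50% and too few replicates reaching it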
PfHsp90 yeast 2: growth inhibition of PfHsp90-expressing yeast, primary screen, antimalarial PfHsp90 inhibitor project, S. cerevisiae, BacTiter-Glo luminescence, single point, set 2. BacTiter-Glo ATP, 48 h; yeast lacking PDR1 and PDR3 efflux regulators. inhibition, % at 9.4 µM. hit rate 0.32% among 310,000. AID 504621, 2011;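 active = every replicate shows inhibition above about 80%, whatever the replicate mean, limit read from the data; inconclusive = mean inhibition reaches the set limit but some replicate falls short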
Each line names hits and unclear results; the compound was inactive in the other large screens.

C/C(Cn1cnc([N+](=O)[O-])n1)=N\NC(=O)c1ccc(O)cc1O	T cruzi inh 55
C#CCNC(=O)c1ccc2sc([C@@H]3O[C@H](CO)[C@H](O)[C@H](O)[C@H]3O)nc2c1	none (no result: T cruzi inh, PvdQ acylase, HSF1 activator, PfHsp90 yeast 2)
COc1cc(NC(=O)Cn2ncc(Cl)c(Cl)c2=O)c(C)cc1[N+](=O)[O-]	T cruzi inh 85 (no result: PfHsp90 yeast 2)
Cc1cccc(C)c1OCC(=O)NCc1nnc(SCC(=O)NC2CCCCC2C)n1C (centres undefined)	HSF1 activator 93.6 (no result: PfHsp90 yeast 2)
COc1ccc(C(=O)N/N=C/c2ccc(OC(=O)c3cccs3)cc2)cc1	none
CC(C)CNC(=O)c1cccc2c(-c3cccc(C(N)=O)c3)coc12	none (no result: T cruzi inh, PvdQ acylase, HSF1 activator, PfHsp90 yeast 2)
CN1CCN(CCCNc2nc3ccccc3c3nc(-c4ccccc4)nn23)CC1	none (no result: T cruzi inh, HSF1 activator)
CCOC(=O)CC(NC(=O)Cc1ccccc1)c1ccccc1Cl (centres undefined)	none
C/C(=N\NC(=O)c1cc(-c2cccnc2)nc2ccccc12)c1ccccc1O	T cruzi inh 63
CC1(C)CC(=O)C=C(NC2=CC3OC(c4ccccc4)OCC3OC2=O)C1 (centres undefined)	HSF1 activator 116
COCCNC(=O)C[C@H]1C[C@H]2c3cc(NS(=O)(=O)c4ccc(F)cc4)ccc3O[C@H]2[C@H](CO)O1	none (no result: T cruzi inh, PvdQ acylase, HSF1 activator, PfHsp90 yeast 2)
Cc1cc(C)c2c3c(sc2n1)C(c1cccc(F)c1)C(C#N)=C(N)O3 (centres undefined)	T cruzi inh 71.9
Cc1cc(OCCCn2ccnc2)ccc1C(C)C	T cruzi inh 73.9
Cc1cc(C)nc(SC2CC(=O)N(c3ccc(Br)cc3)C2=O)n1 (centres undefined)	none
CC(CCc1ccccc1)NC(=O)CN1CCc2ccccc2C1 (centres undefined)	HSF1 activator 93.6
CC1(C)CN(C2CCCCC2)C(=O)[C@H]1CC(=O)Nc1ccc(Br)cc1	none (no result: T cruzi inh, PvdQ acylase, HSF1 activator, PfHsp90 yeast 2)
O=C(Nc1ccc(Nc2ccccc2)cc1)C(Cl)Cl	none
CCC(C(=O)NCc1ccccc1)n1c(CSCCOc2ccccc2)nc2ccccc21 (centres undefined)	none (no result: T cruzi inh, PvdQ acylase, Glyco luc inh, HSF1 activator, PfHsp90 yeast 2)
CN1C(=O)[C@@]2(O[C@H]3C=CC=CN3C3=C2C(=O)CCC3)c2cc([N+](=O)[O-])ccc21	none (no result: T cruzi inh, PvdQ acylase, Glyco luc inh, HSF1 activator, PfHsp90 yeast 2)
CCN1CCN(c2ccc(NC(=O)c3ccc([N+](=O)[O-])o3)cc2Cl)CC1	T cruzi inh 91
NC(CCc1ccccc1)c1csc(Nc2nccc(C(F)(F)F)n2)n1 (centres undefined)	none (no result: T cruzi inh, PvdQ acylase, HSF1 activator, PfHsp90 yeast 2)
Nc1ccc2nc(-c3ccccc3)cnc2c1	CaV13 FRET inh active (no result: T cruzi inh)
COc1ccc2c(-c3cc4ccc(OCc5ccc(F)cc5)cc4oc3=O)cc(=O)oc2c1	Glyco luc inh 37
COc1ccc(CNCc2cccc(Cl)c2)cc1	PvdQ acylase 43
CCN(CC(=O)Nc1c(C(=O)OC)[nH]c2ccccc12)c1ccc2c(c1)OCO2	none (no result: CaV13 FRET inh, PfHsp90 yeast 2)
CCOC(=O)C1=C(Nc2ccccc2)CC(C)(O)C(C(=O)OCC)C1c1ccccc1 (centres undefined)	T cruzi inh 76
CCOC(=O)N1CCN(Cc2c(NC(=O)c3ccco3)sc(C)c2C)CC1	HSF1 activator 99
O=C(O)c1ccc(CNCc2cccc(Cl)c2)cc1	none
COCCN1C(=O)[C@H]2C[C@@]13O[C@H](c1ccc(C(F)(F)F)cc1)N=C3C[C@H](c1ccccc1)[C@H]2C	none (no result: T cruzi inh, PvdQ acylase, Glyco luc inh, HSF1 activator, PfHsp90 yeast 2)
CCOc1cccc(/C=N/NC(=S)Nc2ccccc2[N+](=O)[O-])c1O	none
Brc1ccc(-c2nnc(Cc3ccccc3)o2)cc1	HSF1 activator 56.4 (no result: PvdQ acylase, PfHsp90 yeast 2)
Cc1ccccc1-c1cccc2[nH]c3c(c12)CCN1C(=O)[C@H]2[C@H](C)ON(C)[C@H]2C[C@@H]31	none (no result: T cruzi inh, PvdQ acylase, Glyco luc inh, HSF1 activator, PfHsp90 yeast 2)
C=CCNC(=O)/C(C#N)=C/c1c(C)nn(-c2ccc(Cl)cc2)c1Cl	Glyco luc inh 26.2
COC(=O)c1cc(Nc2cc(C)c3c(O)cccc3n2)cc(C(=O)OC)c1	none
O=C(Nc1ccc2c(c1)CCC2)c1cccc(OC(F)F)c1	HSF1 activator 82 (no result: PvdQ acylase, PfHsp90 yeast 2)
O=Cc1ccc(/C=C2\c3ccccc3C(=O)N2c2ccccc2)o1	none (no result: T cruzi inh, PvdQ acylase, Glyco luc inh, HSF1 activator, PfHsp90 yeast 2)
CCSc1nc2ccccc2n1C(=O)/C=C/c1ccc(OC)c(OC)c1	HSF1 activator 82
O=C(/C=N/NC(=O)c1ccc(Cl)cc1Cl)c1ccccc1	HSF1 activator 57
CCc1nc2c(OCC=C(C)C)cccn2c1N(C)C(=O)c1ccc(OC)cc1	none (no result: T cruzi inh, PvdQ acylase, HSF1 activator, PfHsp90 yeast 2)
CC(C)NC(=O)Nc1ccc2c(c1)C(=O)N([C@H](C)CO)C[C@H](C)[C@@H](CN(C)S(=O)(=O)c1ccc(F)cc1)O2	none (no result: T cruzi inh, HSF1 activator)
CC1CC(C)CN(c2ccc(C(=O)NCc3ccc4c(c3)OCO4)cc2[N+](=O)[O-])C1 (centres undefined)	T cruzi inh 65
COc1cc(-c2nc(-c3ccc4c(c3)-c3ccccc3S4(=O)=O)c(-c3ccccc3)[nH]2)cc(OC)c1OC	T cruzi inh 58.7 (no result: CaV13 FRET inh)
CCOC(=O)c1cc2c(=O)n3cccc(C)c3nc2n(CC(C)C)c1=NC(=O)c1ccco1	CaV13 FRET inh 43.6
CCN(CC)S(=O)(=O)c1ccc2oc(C(=O)N3CCc4ccccc4C3)c(C)c2c1	none (no result: CaV13 FRET inh)
COC(=O)[C@]12C[C@H](CC(=O)NCc3ccccc3)C(=O)N(Cc3ccc4c(c3)OCO4)C1=C[C@H](COCc1ccccc1)O[C@@H]2C	none (no result: T cruzi inh, PvdQ acylase, Glyco luc inh, HSF1 activator, PfHsp90 yeast 2)
CN(C)c1ccc(C(=O)/C=C/c2ccccc2)cc1	HSF1 activator 74
O=C(NCc1cccnc1)c1csc([C@H]2C[C@H](O)[C@@H](CO)O2)n1	none (no result: T cruzi inh, PvdQ acylase, HSF1 activator, PfHsp90 yeast 2)
O=C(CN1CCN(Cc2ccccc2Cl)CC1)N=Nc1c(O)[nH]c2ccccc12	HSF1 activator 52.1
Cc1cccc(NS(=O)(=O)c2ccc(NC(=O)CN(c3cc([N+](=O)[O-])ccc3C)S(C)(=O)=O)cc2)c1	T cruzi inh 75
NC(N)=N/N=C/c1ccc(Cl)cc1Cl	T cruzi inh 62
Cc1cccc(C=NNc2cc(C)c3cccc(C)c3n2)n1	none (no result: T cruzi inh, PvdQ acylase, Glyco luc inh, HSF1 activator, PfHsp90 yeast 2)
COCc1cc(N2CCNC[C@H]2C)ccc1N1CCN(Cc2ccccc2)[C@@H](C)C1	none (no result: T cruzi inh, PvdQ acylase, Glyco luc inh, HSF1 activator, PfHsp90 yeast 2)
CCN(CC)CCNc1c2c(c(C#N)c3nc4ccccc4n13)CCCC2	T cruzi inh 63
CCOc1ccc(-n2cc(C(=O)Nc3cccc(Cl)c3)c3cc(OC)c(OC)cc3c2=O)cc1	T cruzi inh 64.4
CCC(=O)N1CCCC1(C)C(=O)Nc1cc(OC)ccc1OC (centres undefined)	none (no result: T cruzi inh, PvdQ acylase, HSF1 activator, PfHsp90 yeast 2)
Cc1c(Cl)cccc1NC(=O)c1cc(-c2ccccc2O)n[nH]1	HSF1 activator 87 (no result: CaV13 FRET inh)
